# Assay results of several laboratories.
# Lines come from different studies, so protocols differ.
# Target: Mitogen-activated protein kinase kinase kinase 20 (MAP3K20, Homo sapiens, UniProt Q9NYL2)
Structure (SMILES),read-out,technique,tested at,remaining binding
Nc1ncc2c(n1)-c1c([nH]c3ccc(C#CC4CC4)cc13)CCCC2,binding,competition with immobilised ligand,1 µM,93%
O=C(c1ccc(Nc2ncc(Cl)c(-c3cc4ccccc4s3)n2)cc1)N1CCC(N2CCCC2)CC1,binding,competition with immobilised ligand,1 µM,48%
Cc1cc(-n2nc(Cc3cc(F)cc(C(F)(F)F)c3)nc2C)ccc1C(N)=O,cell-free assay,competition with immobilised ligand,1 µM,99%
C[C@@H](c1ccc(-n2cnc3c(N)ncnc32)cc1)N1CCc2nn(C)c(Cc3ccccc3)c2C1=O,binding,competition with immobilised ligand,0.1 µM,58%
C=CC(=O)N1CCC(C(=O)NCC(=O)N2CCN(c3nc(-c4cnc(N)nc4C(F)F)nc(N4CCOCC4)n3)CC2)CC1,binding,competition with immobilised ligand,1 µM,100%
COc1cnc(Nc2cccc(S(N)(=O)=O)c2)nc1N1CCN(c2ccccc2)CC1,binding,competition with immobilised ligand,1 µM,100%
Cc1cnn2ncc(-c3ccnc(N(C)C)n3)c2c1,binding,,1 µM,95%
O=C(NCC1CCOCC1)c1n[nH]cc1NC(=O)c1c(F)cccc1F,binding,competition with immobilised ligand,1 µM,100%
O=C(NCCCN1CCOCC1)c1ccc(Nc2ncc(Cl)c(-c3ccc(Cl)s3)n2)cc1,binding,competition with immobilised ligand,1 µM,69%
CC1CCCN1c1nccc(-c2cnn3ncccc23)n1 (stereo not shown),binding,,1 µM,100%
Cc1c(NC(=O)c2cc(C(N)=O)nc3cc(F)ccc23)c(C(F)(F)F)nn1Cc1ccc(C(C)(C)C)cc1,cell-free assay,competition with immobilised ligand,1 µM,100%
COc1ncc2cc3ccccc3nc2c1C#N,cell-free assay,competition with immobilised ligand,5 µM,80%
Cc1cc(C)c(-n2ccn3nc(-c4cccnc4)cc23)cc1NC(=O)c1cc(C#N)cc(S(F)(F)(F)(F)F)c1,cell-free assay,competition with immobilised ligand,0.1 µM,97.5%
F[C@@H]1CCN(c2nccc(-c3cnn4ncccc34)n2)C1,binding,,1 µM,76%
O=C(NCc1ncc(C(F)(F)F)cc1Cl)c1ccc2c(c1)C1(CCS(=O)(=O)CC1)[C@H](C1CC1)N2S(=O)(=O)c1ccc(F)cc1,cell-free assay,competition with immobilised ligand,1 µM,100%
N[C@@H]1CCN(c2nccc(-c3cnn4ncccc34)n2)C1,binding,,1 µM,100%
CS(=O)(=O)NCC[C@H](NC(=O)c1cncc2c1cnn2-c1ccc(F)cc1)c1ccnc(S(C)(=O)=O)c1,cell-free assay,competition with immobilised ligand,1 µM,88%
C[C@@H]1CCN(c2nccc(-c3cnn4ncccc34)n2)C1,binding,,1 µM,100%
COc1cnc(Nc2cccc(S(N)(=O)=O)c2)nc1N1CCN(c2ccccc2)C(=O)C1,binding,competition with immobilised ligand,1 µM,100%
O=C(c1ccc(Nc2nccc(-c3cc4ccccc4s3)n2)cc1)N1CCC(N2CCCC2)CC1,binding,competition with immobilised ligand,1 µM,69%
O=c1nc(-c2ccccn2)sc2ccccc12,binding,competition with immobilised ligand,1 µM,87%
COc1ccnn2ncc(-c3ccnc(N(C)C)n3)c12,binding,,1 µM,100%
